According to ChEMBL document CHEMBL1140216, “Triazine compounds as antagonists at Bv8-prokineticin receptors” (J Med Chem, 2008):

Assays:
Prokineticin receptor 2 [1] = biological target: T1, Prokineticin receptor 2 (Homo sapiens, UniProt Q8NFJ6); test: Displacement of [I125]MIT from PKR2 expressed in CHO cell membrane; type: cell membranes
Prokineticin receptor 1 [2] = biological target: T2, Prokineticin receptor 1 (Homo sapiens, UniProt Q8TCW9); test: Displacement of [I125]MIT from PKR1 expressed in CHO cell membrane; type: cell membranes
Prokineticin receptor 1 [3] = biological target: T2, Prokineticin receptor 1; test: Antagonist activity at PKR1 expressed in CHO cell membrane assessed as reduction of Bv8-induced increase in intracellular calcium level at 1 mM; type: functional, cell-based; design: scale not given: the % may be the effect or the level left
Outline: (§1)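 Intact CHO cells transfected with PKR1 or PKR2. Compound preincubated 4 min, then challenged with 1 nM Bv8, and fluorescence followed for 2 min. Intracellular Ca2+ was read as the 340/380 nm […] ratio, and the result was scored as the percentage of cells responding to Bv8.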

Prokineticin receptor 2 [4] = biological target: T1, Prokineticin receptor 2; test: Antagonist activity at PKR2 expressed in CHO cell membrane assessed as reduction of Bv8-induced increase in intracellular calcium level at 1 mM; type: functional, cell-based; design: scale not given: the % may be the effect or the level left; outline: as §1
Prokineticin receptor 2 [5] = biological target: T1, Prokineticin receptor 2; test: Antagonist activity at PKR2 expressed in CHO cell membrane assessed as reduction of Bv8-induced increase in intracellular calcium level at 10 uM; type: functional, cell-based; design: scale not given: the % may be the effect or the level left; outline: as §1
Prokineticin receptor 1 [6] = biological target: T2, Prokineticin receptor 1; test: Antagonist activity at PKR1 expressed in CHO cell membrane assessed as reduction of Bv8-induced increase in intracellular calcium level at 10 uM; type: functional, cell-based; design: scale not given: the % may be the effect or the level left; outline: as §1
Prokineticin receptor 1 [7] = biological target: T2, Prokineticin receptor 1; test: Antagonist activity at PKR1 expressed in CHO cell membrane assessed as reduction of Bv8-induced increase in intracellular calcium level at 100 uM; type: functional, cell-based; design: scale not given: the % may be the effect or the level left; outline: as §1
Prokineticin receptor 1 [8] = biological target: T2, Prokineticin receptor 1; test: Antagonist activity at PKR1 expressed in CHO cell membrane assessed as reduction of Bv8-induced increase in intracellular calcium level at 100 nM; type: functional, cell-based; design: scale not given: the % may be the effect or the level left; outline: as §1
Prokineticin receptor 1 [9] = biological target: T2, Prokineticin receptor 1; test: Antagonist activity at PKR1 expressed in CHO cell membrane assessed as reduction of Bv8-induced increase in intracellular calcium level at 300 nM; type: functional, cell-based; design: scale not given: the % may be the effect or the level left; outline: as §1
Prokineticin receptor 2 [10] = biological target: T1, Prokineticin receptor 2; test: Antagonist activity at PKR2 expressed in CHO cell membrane assessed as reduction of Bv8-induced increase in intracellular calcium level at 100 nM; type: functional, cell-based; design: scale not given: the % may be the effect or the level left; outline: as §1
[11] = Selectivity for ratio of Ki for PKR2 to Ki for PKR1
Prokineticin receptor 2 [12] = biological target: T1, Prokineticin receptor 2; test: Antagonist activity at PKR2 expressed in CHO cell membrane assessed as reduction of Bv8-induced increase in intracellular calcium level at 300 nM; type: functional, cell-based; design: scale not given: the % may be the effect or the level left; outline: as §1

T2 sequence (Q8TCW9 whole entry): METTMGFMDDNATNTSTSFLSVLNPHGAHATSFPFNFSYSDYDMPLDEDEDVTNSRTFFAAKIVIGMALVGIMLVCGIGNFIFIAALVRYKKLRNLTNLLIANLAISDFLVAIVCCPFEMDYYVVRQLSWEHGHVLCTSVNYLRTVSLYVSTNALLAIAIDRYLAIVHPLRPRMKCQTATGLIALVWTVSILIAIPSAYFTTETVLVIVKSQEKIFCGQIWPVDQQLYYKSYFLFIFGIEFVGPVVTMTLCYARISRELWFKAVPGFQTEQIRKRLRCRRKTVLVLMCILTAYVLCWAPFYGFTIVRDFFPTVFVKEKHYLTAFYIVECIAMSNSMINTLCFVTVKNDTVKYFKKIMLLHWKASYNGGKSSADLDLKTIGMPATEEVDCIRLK
T1 sequence (Q8NFJ6 whole entry): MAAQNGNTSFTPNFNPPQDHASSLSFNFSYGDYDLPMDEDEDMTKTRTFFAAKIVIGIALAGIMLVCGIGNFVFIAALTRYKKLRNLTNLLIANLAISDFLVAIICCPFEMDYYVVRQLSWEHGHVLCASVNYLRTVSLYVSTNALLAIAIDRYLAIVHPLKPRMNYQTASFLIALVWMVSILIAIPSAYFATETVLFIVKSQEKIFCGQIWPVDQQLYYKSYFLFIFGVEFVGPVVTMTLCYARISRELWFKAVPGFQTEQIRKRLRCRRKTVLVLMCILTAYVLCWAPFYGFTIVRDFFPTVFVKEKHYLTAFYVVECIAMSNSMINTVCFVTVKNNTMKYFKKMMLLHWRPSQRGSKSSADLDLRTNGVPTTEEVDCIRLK

Work on `CCc1ccc(Cn2c(=O)nc(NCCN)n(Cc3ccc(OC)cc3)c2=O)cc1` yielded a Ki (Prokineticin receptor 2 [1]) of 23.4 µM, a Ki (Prokineticin receptor 1 [2]) of 0.44 µM and an Activity (Prokineticin receptor 1 [3]) of 0.3%. It also gave an Activity (Prokineticin receptor 2 [4]) of 2%, an Activity (Prokineticin receptor 2 [5]) of 89% and an Activity (Prokineticin receptor 1 [6]) of 90%.

Work on `CCc1ccc(Cn2c(=O)nc(NCCNC3=NCCN3)n(Cc3ccc(OC)cc3)c2=O)cc1` yielded an Activity (Prokineticin receptor 1 [7]) of 91%.

In the case of `CCc1ccc(Cn2c(=O)nc(NCCNC(=N)N)n(Cc3ccc(OC)cc3)c2=O)cc1`, the Activity (Prokineticin receptor 1 [8]) is reported as 52%, the Ki (Prokineticin receptor 2 [1]) is reported as 1.61 µM and the Ki (Prokineticin receptor 1 [2]) is reported as 0.022 µM. For the same compound, the Activity (Prokineticin receptor 1 [9]) was 4%, the Activity (Prokineticin receptor 2 [10]) was 48% and the Ratio Ki [11] was 70. The Activity (Prokineticin receptor 2 [12]) was 6%.

Compound `CCc1ccc(Cn2c(=O)nc(NCCN=C3NCCN3)n(Cc3ccc(OC)cc3)c2=O)cc1` has a Ki (Prokineticin receptor 2 [1]) of 71.2 µM and a Ki (Prokineticin receptor 1 [2]) of 4.72 µM.
